The text below walks through data of ChEMBL document CHEMBL1124968, “Synthesis and biological activity of new HMG-CoA reductase inhibitors. 2. Derivatives of 7-(1H-pyrrol-3-yl)-substituted-3,5-dihydroxyhept-6(E)-enoic (-heptanoic) acids” (J Med Chem, 1990).

The target in assay [1] is T1, 3-hydroxy-3-methylglutaryl-coenzyme A reductase (Homo sapiens) (UniProt P04035).
T1 sequence (whole entry): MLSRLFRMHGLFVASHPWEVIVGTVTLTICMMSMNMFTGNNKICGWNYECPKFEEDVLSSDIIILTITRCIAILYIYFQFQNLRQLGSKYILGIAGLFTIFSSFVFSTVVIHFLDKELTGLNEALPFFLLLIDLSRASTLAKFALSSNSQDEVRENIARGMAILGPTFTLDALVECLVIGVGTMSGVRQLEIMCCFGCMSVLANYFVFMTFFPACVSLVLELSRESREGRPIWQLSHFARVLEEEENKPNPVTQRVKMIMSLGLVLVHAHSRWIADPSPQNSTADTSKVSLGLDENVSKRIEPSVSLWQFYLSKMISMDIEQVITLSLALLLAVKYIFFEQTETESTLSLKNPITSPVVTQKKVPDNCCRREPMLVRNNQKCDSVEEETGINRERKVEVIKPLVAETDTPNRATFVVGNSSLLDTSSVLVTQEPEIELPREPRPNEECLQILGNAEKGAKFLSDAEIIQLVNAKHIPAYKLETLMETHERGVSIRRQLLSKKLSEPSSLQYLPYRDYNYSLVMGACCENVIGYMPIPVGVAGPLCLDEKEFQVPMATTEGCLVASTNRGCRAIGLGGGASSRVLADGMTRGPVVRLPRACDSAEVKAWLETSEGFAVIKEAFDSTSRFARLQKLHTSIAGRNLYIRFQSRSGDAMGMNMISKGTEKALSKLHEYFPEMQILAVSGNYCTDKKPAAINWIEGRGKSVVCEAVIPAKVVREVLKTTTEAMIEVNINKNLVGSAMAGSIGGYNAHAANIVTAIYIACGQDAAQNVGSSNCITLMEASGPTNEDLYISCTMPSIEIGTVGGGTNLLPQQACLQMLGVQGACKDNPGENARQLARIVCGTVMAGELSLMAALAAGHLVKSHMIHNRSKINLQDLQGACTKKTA
The experiment in a line: Inhibition of cellular HMG-CoA reductase in cultures of hepatic cells (HEP G2, a human hepatoma cell line) relative to mevinolin. It counts as cell-based. In a few lines:
(§1)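 HEP G2 human hepatoma cells in culture; cellular HMG-CoA reductase inhibition read as reduced incorporation of sodium [14C]acetate into cholesterol; IC50 values varied somewhat between cell batches. Assay system as in the preceding paper.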

Assay [2] concerns the target T2, 3-hydroxy-3-methylglutaryl-coenzyme A reductase (Rattus norvegicus, UniProt P51639).
T2 sequence (P51639 whole entry): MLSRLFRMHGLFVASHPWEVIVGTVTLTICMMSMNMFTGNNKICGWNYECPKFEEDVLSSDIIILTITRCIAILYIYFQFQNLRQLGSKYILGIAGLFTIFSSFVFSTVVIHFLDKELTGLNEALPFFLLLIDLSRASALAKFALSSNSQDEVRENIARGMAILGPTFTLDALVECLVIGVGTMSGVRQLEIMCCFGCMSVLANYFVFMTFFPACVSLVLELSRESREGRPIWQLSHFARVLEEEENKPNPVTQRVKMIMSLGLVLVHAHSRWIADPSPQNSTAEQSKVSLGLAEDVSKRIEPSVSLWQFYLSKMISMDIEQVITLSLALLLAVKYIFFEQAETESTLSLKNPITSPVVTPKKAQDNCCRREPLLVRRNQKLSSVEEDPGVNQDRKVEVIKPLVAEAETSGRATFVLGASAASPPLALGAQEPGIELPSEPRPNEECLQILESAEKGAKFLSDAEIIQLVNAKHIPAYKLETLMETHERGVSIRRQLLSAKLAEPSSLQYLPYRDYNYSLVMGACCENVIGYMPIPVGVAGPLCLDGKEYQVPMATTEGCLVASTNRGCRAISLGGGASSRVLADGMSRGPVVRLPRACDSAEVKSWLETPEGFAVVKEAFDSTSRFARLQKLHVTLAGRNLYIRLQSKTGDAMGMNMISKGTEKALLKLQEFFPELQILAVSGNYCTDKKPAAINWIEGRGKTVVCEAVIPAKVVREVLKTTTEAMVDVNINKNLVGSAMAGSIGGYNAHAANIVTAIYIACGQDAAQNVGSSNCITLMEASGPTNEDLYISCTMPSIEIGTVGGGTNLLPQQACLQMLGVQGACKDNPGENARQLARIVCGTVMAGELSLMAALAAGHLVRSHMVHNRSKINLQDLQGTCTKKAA
The experiment in a line: In vitro inhibition of HMG-CoA reductase of rat liver.

Assay [3] has as its target T3, 3-hydroxy-3-methylglutaryl-coenzyme A reductase (Rattus norvegicus) (UniProt P51639).
T3 sequence (whole entry): T2 sequence (P51639 whole entry)
Nature of the assay: In vitro inhibition of solubilized, partially purified rat liver HMG-CoA reductase relative to mevinolin.

For assay [4], the target named is T4, 3-hydroxy-3-methylglutaryl-coenzyme A reductase (Homo sapiens, UniProt P04035).
T4 sequence (P04035 whole entry): T1 sequence (whole entry)
The experiment in a line: Inhibition of cellular HMG-CoA reductase in cultures of hepatic cells (HEP G2, a human hepatoma cell line). It counts as cell-based. In a few lines: as §1

Assay [5] deals with Rattus norvegicus. The experiment in a line: Inhibition of hepatic cholesterol de novo synthesis in male rats after po administration; values are per cent of control.
The test system of assay [6] is Oryctolagus cuniculus. The experiment in a line: Percent decrease in total plasma cholesterol in rabbit was determined after oral administration of a dose of 10 mg/kg for 6 days. Format: functional. The arrangement: scale not given: the % may be the effect or the level left. In short, it runs like this:
(§2)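 Normally fed normolipemic rabbits given oral doses repeatedly (20 mg/kg for 10 days, n = 6; 10 mg/kg for 6 days, n = 4); total plasma cholesterol decrease expressed as percent.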

Assay [7] concerns Rattus norvegicus. The experiment in a line: Inhibition of hepatic cholesterol de novo synthesis in male rats after po administration, relative to mevinolin. Format: functional. In a few lines: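 Male rats dosed orally. […] Dose 5 mg/kg bw for lactone form, optically pure; 10 mg/kg bw for racemic sodium salts. Potency expressed against optically pure mevinolin tested under the same conditions.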

For assay [8], the system named is Canis familiaris. Nature of the assay: Percent decrease in plasma LDL-cholesterol in dog was determined after oral administration of a dose of 10 mg/kg for 19 days. It counts as functional, Canis lupus familiaris. The arrangement: scale not given: the % may be the effect or the level left. In short, it runs like this:
(§3)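 Normally fed male beagle dogs (n = 4) given drug orally each day (20 mg/kg for 14 days or 10 mg/kg for 19 days); plasma LDL- and HDL-cholesterol followed as percent change.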

Assay [9] relates to Canis familiaris. Nature of the assay: Percent increase in plasma HDL-cholesterol in dog was determined after oral administration of a dose of 10 mg/kg for 19 days. It counts as functional, Canis lupus familiaris. In a few lines:
as §3

Assay [10] has as its system Rattus norvegicus. The experiment in a line: Inhibition of hepatic cholesterol de novo synthesis in male rats after po administration,; values are per cent of control.
For assay [11], the system named is Canis familiaris. Nature of the assay: Percent decrease in plasma LDL-cholesterol in dog was determined after oral administration of a dose of 20 mg/kg for 14 days. Format: functional, Canis lupus familiaris. Also on record: scale not given: the % may be the effect or the level left. In a few lines:
as §3

For assay [12], the system named is Canis familiaris. The experiment in a line: Percent increase in plasma HDL-cholesterol in dog was determined after oral administration of a dose of 20 mg/kg for 14 days. Format: functional, Canis lupus familiaris. In short, it runs like this: as §3
For assay [13], the system named is Oryctolagus cuniculus. Nature of the assay: Percent decrease in total plasma cholesterol in rabbit was determined after oral administration of a dose of 20 mg/kg for 10 days. Format: functional. Also on record: scale not given: the % may be the effect or the level left. In short, it runs like this: as §2

Each structure is given as a SMILES string. Bounds are passed on as bounds.

In the case of `CC(C)c1c(/C=C/[C@H](O)C[C@@H](O)CC(=O)O)c(-c2ccc(F)cc2)cn1C1CCCCC1`, the Relative potency is 47 in assay [1] and 12 in [3]. Besides, the IC50 was found to be 69 nM in assay [2] and 106 nM in assay [4].

`CC(C)c1c(CC[C@@H](O)C[C@@H](O)CC(=O)O)c(-c2ccc(F)cc2)cn1C(C)C` [listing 1 of 2 here] had an IC50 in assay [2] of 9 nM.

For the compound `CC(C)c1c(CC[C@@H](O)C[C@@H](O)CC(=O)[O-])c(-c2ccc(F)cc2)cn1C1CCCCC1.[Na+]`, in the assay with Rattus norvegicus [5], the “level, % of control” value is recorded as 6%.

`Cc1c(-c2ccc(F)cc2)c(CC[C@@H](O)C[C@@H](O)CC(=O)O)c(C(C)C)n1-c1ccccc1` (racemic) [listing 1 of 2 here]: in assay [3], the Relative potency came out at 149.

In assay [3], `Cc1c(-c2ccc(F)cc2)c(CC[C@@H](O)C[C@@H](O)CC(=O)O)c(C(C)C)n1-c1ccccc1` [listing 1 of 2 here] had a Relative potency of 300.

For the compound `CC(C)c1c(/C=C/[C@@H](O)C[C@@H](O)CC(=O)[O-])c(-c2ccc(F)cc2)cn1-c1ccccc1.[Na+]`, the “level, % of control” value with Rattus norvegicus [5] is on record as 5.5%.

Regarding `Cc1c(/C=C/[C@@H](O)C[C@@H](O)CC(=O)O)c(-c2ccc(F)cc2)cn1C(C)C`, the Relative potency in [1] turned out to be 1; in assay [3] it was 2. Moreover, the IC50 in [2] worked out at 330 nM; in assay [4] it was 6000 nM.

Turning to `CC(C)c1c(CC[C@@H](O)C[C@@H](O)CC(=O)O)c(-c2ccc(F)cc2)cn1C(C)C` (racemic), the values for the Relative potency in [1] and in assay [3] were 2500 and 42, respectively.

Consider `Cc1c(-c2ccc(F)cc2)c(CC[C@@H](O)C[C@@H](O)CC(=O)O)c(C(C)C)n1-c1ccccc1` [listing 2 of 2 here], for which, in assay [2], it took 2.5 nM to reach half-maximal inhibition (IC50).

Regarding `CC(C)c1c(CC[C@@H](O)C[C@@H](O)CC(=O)[O-])c(-c2ccc(F)cc2)cn1C(C)C.[Na+]` (racemic), the IC50 was 18 nM in assay [2] and 2 nM in assay [4]. For the same compound, the Activity in the assay with Oryctolagus cuniculus [6] turned out to be 42%. In the assay with Rattus norvegicus [7], the Relative potency is listed as 156. For the same compound, in the assay with Rattus norvegicus [5], the “level, % of control” value came out at 9%.

Regarding `CC[C@H](C)C(=O)O[C@H]1C[C@@H](C)C=C2C=C[C@H](C)[C@H](CC[C@@H]3C[C@@H](O)CC(=O)O3)[C@H]21` [LOVASTATIN], the Activity is recorded as -18% with Canis familiaris [8], 2% with Canis familiaris [9] and 25% in the assay on Oryctolagus cuniculus [6]. Also, the “level, % of control” value in the assay with Rattus norvegicus [10] worked out at 14%.

Regarding `Cc1c(/C=C/[C@@H](O)C[C@@H](O)CC(=O)O)c(-c2ccc(F)cc2)c(C)n1-c1ccccc1`, the results for the Relative potency in [1] and in assay [3] were 1 and 3, respectively. Besides, the IC50 in [2] came out at 250 nM; in assay [4] it was 5000 nM.

For `Cc1c(CC[C@@H](O)C[C@@H](O)CC(=O)O)c(-c2ccc(F)cc2)c(C)n1-c1ccccc1`, the values for the Relative potency in assay [1] and in assay [3] were 9 and 11, respectively. Moreover, the IC50 in [2] came to 70 nM; in assay [4], 570 nM.

As to `CC(C)c1c(CC[C@@H](O)C[C@@H](O)CC(=O)O)c(-c2ccc(F)cc2)cn1-c1ccccc1`, half-maximal inhibition in [2] (IC50) was put at 3 nM. The compound further gave a Relative potency in assay [3] of 257.

For `Cc1c(CC[C@@H](O)C[C@@H](O)CC(=O)O)c(-c2ccc(F)cc2)cn1C(C)C`, the Relative potency in assay [1] was 19; in [3], 9. The figures for the IC50 in assay [2] and in assay [4] were 100 nM and 270 nM, respectively.

Regarding `Cc1c(-c2ccc(F)cc2)c(CC[C@@H](O)C[C@@H](O)CC(=O)O)c(C(C)C)n1-c1ccccc1` (racemic) [listing 2 of 2 here], 5 nM corresponded to half-maximal inhibition in assay [2] (IC50).

On to `CC(C)c1c(CCC(O)CC(O)CC(=O)[O-])c(-c2ccc(F)cc2)cn1-c1ccccc1.[Na+]` (racemic), for which the results for the Activity in the assay with Canis familiaris [11], in the assay with Canis familiaris [12] and with Oryctolagus cuniculus [13] were 48%, 14% and 34%, respectively. In addition, the Relative potency in assay [1] is greater than 500; in assay [3], 128; in the assay with Rattus norvegicus [7], 250. For the same compound, the IC50 in assay [2] was 6 nM; in assay [4] it was less than 10 nM. Moreover, the “level, % of control” value in the assay with Rattus norvegicus [5] came to 5.6%.

Take `CC(C)c1c(CC[C@@H](O)C[C@@H](O)CC(=O)O)c(-c2ccc(F)cc2)cn1C(C)C` [listing 2 of 2 here]: in assay [3], the Relative potency turned out to be 85.

As a reminder, the IC50 is the concentration that inhibits the measured activity by half.
